pEC50: −log10 of the molar value.
What was measured:
[1] = Cytotoxicity against human MRC5 cells; assay type: toxicity, cell-based
Method in brief: (§1)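 CC50 was measured in parallel on compound-treated uninfected cells, run alongside the antiviral assay. Cells were seeded one day ahead in assay medium with 2.5 % FBS (RD at 50000 cells/well) and held at 37 °C, 5 % CO2; MRC-5 were grown in BME with 10 % FBS. Compounds were added as eight ½ dilutions. CC50 came from nonlinear regression (log(inhibitor) vs response, variable slope, three parameters); median ± std of two independent experiments.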

[2] = Selectivity index, ratio of CC50 for cytotoxicity against human MRC5 cells to EC50 for antiviral activity against Enterovirus A71 infected in human MRC5 cells; assay type: toxicity, cell-based; conditions: read-out: Selectivity Index
[3] = test system: Human echovirus 30; assay: Antiviral activity against Echovirus 30 strain UVE/E-30/2013/FR/4-MRS2013 infected in human MRC5 cells assessed as […]; assay type: functional, organism-based, Echovirus E30; conditions: Enterovirus B, UVE/E-30/2013/FR/4-MRS2013, MRC5
Method in brief: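 MRC-5 cells seeded the day before infection in assay medium with 2.5 % FBS. After 24 h, compounds added as eight ½ dilutions, then virus added. On day 3 post-infection, supernatant harvested and viral RNA quantified by RT-qPCR (pan-enterovirus probe/primers, synthetic RNA standard curve). Inhibition calculated relative to four virus control wells per plate. EC50 obtained by nonlinear regression (log(inhibitor) vs response, variable slope, three parameters); two independent experiments.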

[4] = test system: Coxsackievirus; assay: Antiviral activity against Coxsackievirus A24 UVE/CV-A24/2010/LA/HFMK14 infected in human MRC5 cells assessed as […]; assay type: functional, organism-based; conditions: UVE/CV-A24/2010/LA/HFMK14, MRC5
[5] = Selectivity index, ratio of CC50 for cytotoxicity against human MRC5 cells to EC50 for antiviral activity against Coxsackievirus A24 UVE/CV-A24/2010/LA/HFMK14 infected in human MRC5 cells; assay type: toxicity, cell-based; conditions: read-out: Selectivity Index
Method in brief: (§2)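 In MRC-5 cells, SI = CC50/EC50. EC50 comes from the 3-day RT-qPCR viral RNA inhibition assay with eight ½ dilutions. CC50 was measured in parallel on compound-treated uninfected MRC-5 cells. Both values derived by nonlinear regression (three-parameter, variable slope); two independent experiments.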

[6] = test system: Enterovirus A71; assay: Antiviral activity against Enterovirus A71 Laos2011 HFMD18T infected in human MRC5 cells assessed as reduction in viral replication incubated for 72 hrs by RT-qPCR analysis; assay type: functional, organism-based; conditions: Enterovirus A, MRC5, 72 h
[7] = test system: Enterovirus A71; assay: Antiviral activity against Enterovirus A71 Laos2011 HFMD18T infected in human RD cells assessed as reduction in viral replication incubated for 72 hrs by RT-qPCR analysis; assay type: functional, organism-based; conditions: Enterovirus A
[8] = Cytotoxicity against human RD cells; assay type: toxicity, cell-based; method in brief: as §1
[9] = Selectivity index, ratio of CC50 for cytotoxicity against human RD cells to EC50 for antiviral activity against Enterovirus A71 infected in human RD cells
[10] = Cytotoxicity against Chinese hamster CHO cells
[11] = Selectivity index, ratio of CC50 for cytotoxicity against human MRC5 cells to EC50 for antiviral activity against Echovirus 30 strain UVE/E-30/2013/FR/4-MRS2013 infected in human MRC5 cells; assay type: toxicity, cell-based; conditions: read-out: Selectivity Index; method in brief: as §2
[12] = test system: Enterovirus A71; assay: Antiviral activity against Enterovirus A71 Laos2011 HFMD18T infected in human RD cells assessed as RNA copies measured per ml of supernatant at 10 uM pretreated 1 hr before infection measured after 72 hrs relative to control; assay type: functional
[13] = test system: Enterovirus A71; assay: Antiviral activity against Enterovirus A71 Laos2011 HFMD18T infected in human RD cells assessed as RNA copies measured per ml of supernatant at 10 uM treated at time of infection measured after 72 hrs; assay type: functional
[14] = test system: Enterovirus A71; assay: Antiviral activity against Enterovirus A71 Laos2011 HFMD18T infected in human RD cells assessed as RNA copies measured per ml of supernatant at 10 uM treated 4 hr post infection measured after 72 hrs; assay type: functional
[15] = test system: Enterovirus A71; assay: Antiviral activity against Enterovirus A71 Laos2011 HFMD18T infected in human RD cells assessed as inhibition of viral RNA measured per ml of supernatant at 10 uM pretreated 1 hr before infection measured after 72 hrs; assay type: functional; conditions: Enterovirus A
[16] = test system: Enterovirus A71; assay: Antiviral activity against Enterovirus A71 Laos2011 HFMD18T infected in human RD cells assessed as inhibition of viral RNA copies measured per ml of supernatant at 10 uM treated at time of infection measured after 72 hrs; assay type: functional; conditions: Enterovirus A
[17] = test system: Enterovirus A71; assay: Antiviral activity against Enterovirus A71 Laos2011 HFMD18T infected in human RD cells assessed as inhibition of viral RNA copies measured per ml of supernatant at 10 uM treated 4 hr post infection measured after 72 hrs; assay type: functional; conditions: Enterovirus A
[18] = test system: Enterovirus A71; assay: Antiviral activity against Enterovirus A71 Laos2011 HFMD18T infected in human RD cells assessed as inhibition of viral RNA copies measured per ml of supernatant at 10 uM measured after 72 hrs; conditions: Enterovirus A
[19] = test system: Enterovirus A71; assay: Antiviral activity against Enterovirus A71 Laos2011 HFMD18T infected in human RD cells assessed as RNA copies measured per ml of supernatant at 10 uM treated 1 hr post infection measured after 72 hrs

| SMILES | pEC50 [6] | pEC50 [7] | CC50 [8] | selectivity ratio [9] | further results |
| --- | --- | --- | --- | --- | --- |
| OCc1ccc(-c2ccc(SCc3ccc(-n4cncn4)cc3)nc2)cc1 |  |  |  |  | CC50 [1]: > 40 µM; selectivity ratio [2]: > 181; pEC50 [3]: < 4.40; pEC50 [4]: 4.63; selectivity ratio [5]: > 1.7 |
| OCc1cccc(-c2ccc(SCc3ccc(-n4cncn4)cc3)nc2)c1 | 4.66 | 5.56 | > 40 µM | > 14 | CC50 [1]: > 40 µM; selectivity ratio [2]: > 1.8 |
| c1ncn(-c2ccc(CSc3ccc(-c4ccc5cn[nH]c5c4)cc3)cc2)n1 |  | < 4.40 |  |  |  |
| c1ccc2oc(-c3ccc(SCc4ccc(-n5cncn5)cc4)cc3)cc2c1 |  | < 4.40 |  |  |  |
| Cn1cc(-c2ccc(CSc3ccc(-c4ccc5ccccc5c4)cn3)cc2)cn1 | 4.65 | 4.92 | > 40 µM | > 3.3 | CC50 [1]: > 40 µM; selectivity ratio [2]: > 1.8 |
| CN(C)c1ncc(-c2ccc(CSc3ccc(-c4ccc(CO)cc4)cn3)cc2)cn1 |  | < 4.40 |  |  |  |
| O=C1NC(SCc2ccc(-n3cncn3)cc2)=N/C1=C\c1c[nH]c2ccccc12 | < 4.40 | 5.33 | 96.3 µM | 20.7 | CC50 [10]: 33.6 µM |
| c1ccc2cc(-c3ccc(SCc4ccc(-n5cncn5)cc4)nc3)ccc2c1 | 5.49 | 5.73 | 23.5 µM | 15.4 | CC50 [1]: > 40 µM; selectivity ratio [2]: > 12; pEC50 [3]: 6.40; pEC50 [4]: 6.00; selectivity ratio [11]: > 100; selectivity ratio [5]: > 40; Activity [12]: 1.5 log10/ml; Activity [13]: 1.25 log10/ml; Activity [14]: 0.7 log10/ml; inhibition at 10 µM [15]: > 90%; inhibition at 10 µM [16]: > 90%; inhibition at 10 µM [17]: < 90%; CC50 [10]: 43.2 µM; inhibition at 10 µM [18]: > 90%; Activity [19]: 1.14 log10/ml |
| c1ccc2cc(-c3ccc(SCc4ccc(-n5cncn5)cc4)cc3)ncc2c1 | 5.94 | 5.37 | 30.5 µM | 6.62 | CC50 [1]: > 40 µM; selectivity ratio [2]: > 25; pEC50 [3]: 6.39; pEC50 [4]: 5.91; selectivity ratio [11]: > 100; selectivity ratio [5]: > 32; CC50 [10]: 31.3 µM |
| Cn1cc(-c2ccc(SCc3ccc(-n4cncn4)cc3)nc2)cn1 | 6.24 | 5.36 |  |  |  |
| CCNc1ncc(-c2ccc(CSc3ccc(-c4ccc(CO)cc4)cn3)cc2)cn1 |  | < 4.40 |  |  |  |
| OCc1ccc(-c2ccc(SCc3ccc(-c4cnc(N5CCOCC5)nc4)cc3)nc2)cc1 |  | < 4.40 |  |  |  |
| Nc1ncc(-c2ccc(CSc3ccc(-c4ccc(CO)cc4)cn3)cc2)cn1 | > 6.43 | 4.61 | 44.7 µM | 1.81 | CC50 [1]: > 20 µM; selectivity ratio [2]: > 54; CC50 [10]: 36.9 µM |
| c1ccc(Cn2cc(-c3ccc(CSc4ccc(-c5ccc6ccccc6c5)cn4)cc3)cn2)cc1 |  | 4.65 |  |  |  |
| CN1CCN(c2ncc(-c3ccc(CSc4ccc(-c5ccc(CO)cc5)cn4)cc3)cn2)CC1 |  | < 4.40 |  |  |  |
| c1ccc2cc(-c3ccc(SCc4ccc(-n5cncn5)cc4)cc3)ccc2c1 |  | < 4.40 |  |  |  |
| c1ncn(-c2ccc(CSc3ccc(-c4ccc5[nH]ccc5c4)cc3)cc2)n1 |  | < 4.40 |  |  |  |
| CN(C)c1ccc(-c2ccc(CSc3ccc(-c4ccc5ccccc5c4)cn3)cc2)cc1 |  | < 4.40 |  |  |  |
| Cc1noc(C)c1-c1ccc(CSc2ccc(-c3ccc4ccccc4c3)cn2)cc1 | < 4.40 | 4.65 | > 40 µM | > 1.8 |  |
| CN(C)c1cccc(-c2ccc(CSc3ccc(-c4ccc5ccccc5c4)cn3)cc2)c1 |  | < 4.40 |  |  |  |
| c1ccc2cc(-c3ccc(SCc4ccc(-n5cncn5)cc4)nc3)ncc2c1 | < 4.70 | 4.66 | > 40 µM | > 1.8 |  |
| COc1ncc(-c2ccc(CSc3ccc(-c4ccc(CO)cc4)cn3)cc2)cn1 |  | < 4.40 |  |  |  |
| c1ccc2c(-c3ccc(SCc4ccc(-n5cncn5)cc4)nc3)cccc2c1 |  | < 4.40 |  |  |  |
| CCOc1noc2cc(OCCC3CCN(c4ccc(C)nn4)CC3)ccc12 [VAPENDAVIR] |  |  | > 63 µM |  | CC50 [1]: > 20 µM |

From ChEMBL document CHEMBL6109076, “Design and synthesis of novel thioether analogs as promising antiviral agents: In vitro activity against enteroviruses of interest” (Eur J Med Chem, 2025)
